NF-kB expr up = compounds increasing NF-kB expression in human neuronal cells. NF-kB reporter expression; stronger effect = higher value. fold change at 12.5 µM. actives 1.6% (n = 190,000); in the data active means fold change above about 3.3
STAT1 inh = reduces IFN-gamma driven STAT1 reporter signal. NIH 3T3 STAT1-luciferase reporter, luminescence. inhibition, % at 5.5 µM. actives 0.35% (n = 200,000);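 active means inhibition above a set limit, the mean inhibition across all tested compounds plus 3 SD, cut at about 34% in these data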;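 further: 0% = IFN-gamma with DMSO and 100% = IFN-gamma with 300 µM nifuroxazide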
STAT3 activator = activators of IL-6 induced STAT3 signaling. activation (% of control), % at 5.6 µM. actives 0.91% (n = 190,000). U3A cells, IL-6 STAT3-luciferase reporter, luminescence; 100% = signal with IL-6 EC80 alone;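 active means activation above the screen-wide mean of compound activation plus 3 SD, cut at about 130% in these data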;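 further: 0% = background luminescence of wells with medium and substrate only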
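system = STAT3-luciferase reporter U3A cells | reagent = IL-6 stimulus at 33 ng/mL final | timing = 1 h compound pre-exposure, 6 h IL-6 stimulation, 37 °C | measured by = luminescence | evaluation = % activation versus median of IL-6-stimulated wells | control set = IL-6-only wells as 100% reference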
STAT1 activator = STAT1 signaling activation. NIH 3T3 STAT1-luciferase reporter, IFN-gamma, luminescence; 100% = IFN-gamma alone, no compound. activation (% of control), % at 5.5 µM. actives 2.6% (n = 200,000). AID 932;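 active means activation above the screen-wide mean activation plus 3 SD, cut at about 130% in these data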;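 further: raw ratio to IFN-gamma control signal so 100% means no change and 0% no light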
APP 5'UTR act = activates APP 5'UTR luciferase reporter. SH-SY5Y APP 5'UTR luciferase reporter, luminescence; zero percent = DMSO vehicle wells. activation, % at 2 µM. actives 1% (n = 190,000). AID 1276;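 active means activation above a set limit, based on mean plus 3 SD of controls, cut at about 140% in these data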
STAT3 inh-1 = STAT3 signaling inhibition; inhibition, % at 5.5 µM; AID 862; actives 0.89% (n = 190,000); U3A cells, IL-6 STAT3-luciferase reporter, luminescence; host cell line lacks STAT1;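 active means inhibition above the mean inhibition across all screened compounds plus 3 SD, cut at about 44% in these data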;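 further: 0% = DMSO only wells and 100% = 100 µM nifuroxazide control wells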
STAT3 inh-2 = STAT3 inhibition, confirmation assay; shares compounds with STAT3 inh-1; actives 45% (n = 1,200); U3A cells, IL-6 STAT3 luciferase reporter, luminescence; cell line lacks STAT1; inhibition, % at 5.7 µM;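 active means inhibition above the hit cutoff computed for the primary STAT3 screen, cut at about 44% in these data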;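 further: 0% = IL-6 plus DMSO and 100% = IL-6 plus nifuroxazide control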
NFkB inh 2 = inhibits NF-kappaB, counter-screen to STAT3 inhibitors; shares compounds with STAT3 inh-1; HEK293T NF-kB luciferase reporter, TNF-alpha induced; inhibition, % at 5.7 µM; actives 36% (n = 1,200); AID 1308;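 active means inhibition above the mean of solvent-only control wells plus 3 SD, cutoff set per campaign, cut at about 13% in these data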;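 further: 0% = TNF-alpha with DMSO and 100% = TNF-alpha with MG high control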
STAT1 inh STAT3c = inhibits STAT1, counter-screen to STAT3 inhibitors. actives 27% (n = 1,200). inhibition, % at 5.7 µM. shares compounds with STAT3 inh-1. NIH 3T3 STAT1-luciferase reporter, IFN-gamma induced, luminescence;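 active means inhibition above the mean plus 3 SD of solvent-only control wells, limit set per screening run, cut at about 16% in these data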;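 further: 0% = DMSO with IFN-gamma and 100% = nifuroxazide control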
* marks the source's active call; other numbers are inactive results; / = no result shown. Hits are enriched below; roughly 4.9% of the tested compounds scored in any of these assays.

SMILES | NF-kB expr up | STAT1 inh | STAT3 activator | STAT1 activator | APP 5'UTR act | STAT3 inh-1 | STAT3 inh-2 | NFkB inh 2 | STAT1 inh STAT3c
Cc1cc(NC(=O)c2cc(-c3ccco3)on2)nn1Cc1ccc(Cl)cc1 | 1.2 | -2 | 52 | 101 | -15 | 63* | 58* | 13* | -8
Cc1ccc(Oc2ccc(C(=O)NCc3ccncc3)cc2)cc1 | 0.82 | 21 | 58 | 80 | -6 | 52* | 44* | 11 | 7
Cc1ccnc(NC(=O)c2ccc3c(c2)OCO3)c1 | 4.2* | 24 | 51 | 76 | 206* | 59* | 22 | -14 | -29
CCc1nc(N[C@@H](Cc2c[nH]c3ccccc23)C(=O)O)c2oc3ccccc3c2n1 | 1 | 10 | 118 | 91 | 7 | -14 | / | / | /
CC(C)N=Cc1c(O)[nH]c2ccccc12 | 1.4 | 4 | 81 | 96 | -4 | 28 | / | / | /
CSc1ccc(CN2CCN(C(=O)c3ccc([N+](=O)[O-])cc3)CC2)cc1 | / | 3 | 56 | 98 | 11 | 55* | 59* | 13 | -3
CS(=O)(=O)c1ccc2nc(NC(=O)c3cccs3)sc2c1 | 2.7 | 13 | 53 | 88 | 117 | 59* | 17 | -7 | -60
Cc1cc(C)n(-c2nc(-c3ccc(Cl)cc3)cs2)n1 | 1.6 | -2 | 128 | 102 | / | -24 | / | / | /
Cc1nn(C)c(C)c1CN(C)S(=O)(=O)c1ccc2ccccc2c1 | 0.81 | 33 | 36 | 69 | -47 | 78* | 80* | 30* | 24*
Cc1ccccc1C(=O)/C=C1/SCC(=O)N1C | 1.1 | -9 | 95 | 106 | -12 | 16 | / | / | /
COc1ccc(-n2c(-c3ccc(Cl)cc3)c[n+]3c2CCc2ccccc2-3)cc1 | 0.7 | 23 | 49 | 78 | 8 | 63* | 50* | 0 | 20*
O=[N+]([O-])c1ccc2nc(-c3ccc(OC(F)F)cc3)cn2c1 | 3.5* | -21 | 46 | 120 | 82 | 66* | 36 | -30 | -87
CCCCOC(=O)Nc1nc2ccc(OC)cc2s1 | 2.2 | -21 | 90 | 119 | 32 | 15 | / | / | /
Cc1ccsc1C(=O)Nc1ccc2c(c1)OCCO2 | 6.2* | -28 | 54 | 125 | 127 | 55* | 14 | -17 | -77
CC(C)(C)c1cc(NC(=O)c2ccco2)n(-c2ccccc2)n1 | 1.1 | 4 | 105 | 95 | 11 | -4 | / | / | /
O=C(NCCO)C1COc2ccccc2O1 (centres undefined) | / | -3 | 94 | 101 | 8 | 12 | / | / | /
N/C(=N\N=C\c1cccc(O)c1)c1nonc1N | 8.7* | -7 | 49 | 105 | 155* | 63* | 27 | -6 | -2
O=C(Nc1cccc(Cl)c1)Nc1nccs1 | 1.6 | -29 | 103 | 127 | 40 | 1 | / | / | /
CCN1CCN(CCOc2ccc(Cl)cc2)CC1 | 1.3 | -16 | 97 | 113 | 7 | 10 | / | / | /
OC(COCC(F)(F)C(F)(F)C(F)(F)C(F)F)Cn1c2ccc(Cl)cc2c2cc(Cl)ccc21 (centres undefined) | 0.78 | 1 | 100 | 99 | 11 | 6 | / | / | /
CC(C)(C)c1ccc(C(=O)N2CCCCCC2=O)cc1 | 0.46 | 19 | 64 | 82 | -57 | 45* | 64* | 35* | 30*
CC(C)c1ccc(OCC(=O)Nc2ccc(OC(F)(F)F)cc2)cc1 | 1.2 | 0 | 100 | 100 | 4 | -5 | / | / | /
Cc1nc(C)c(C(=O)Nc2ccc(Oc3ccccc3)cc2)o1 | 0.87 | 21 | 57 | 81 | -8 | 55* | 28 | 3 | -2
Cc1cccc(NC(=O)Nc2ccc(C)cc2Br)c1 | 1.6 | -26 | 101 | 123 | 82 | 2 | / | / | /
CC1=NN(c2ccccc2)C(=O)/C1=C\c1ccc(Br)s1 | 1.4 | -5 | 93 | 104 | / | 9 | / | / | /
SMILES | NF-kB expr up | STAT1 inh | STAT3 activator | STAT1 activator | APP 5'UTR act | STAT3 inh-1 | STAT3 inh-2 | NFkB inh 2 | STAT1 inh STAT3c
COc1ccc(C(=O)N(NC(=O)Oc2ccccc2)C(C)(C)C)cc1 | 1.1 | -3 | 103 | 103 | -11 | -2 | / | / | /
Cc1ccc(-c2nc3cc(N)ccc3o2)cc1 | 5.4* | -27 | 51 | 125 | 45 | 59* | 17 | -16 | -120
CCN(C1CCCCC1)S(=O)(=O)c1ccc(S(=O)(=O)NCc2ccncc2)cc1 | 0.86 | 21 | 51 | 81 | 19 | 62* | 43 | 15* | 25*
Cc1ccc(S(=O)(=O)NCc2ccncc2)cc1C | 0.89 | 31 | 39 | 70 | 3 | 74* | 76* | 26* | 17*
Cc1nc(NC(=O)/C=C/c2ccco2)sc1C | 2.3 | -49 | 64 | 144* | 96 | 45* | 36 | -21 | -64
COC(=O)C(Cc1ccccc1)NC(=S)NC(=O)c1ccccc1 (centres undefined) | 1.2 | 5 | 105 | 94 | -13 | 1 | / | / | /
Cn1c(C(=O)NCc2ccccn2)cc2c(=O)n3ccccc3nc21 | 1.9 | -37 | 91 | 133* | 17 | 14 | / | / | /
Cc1c(NC(=O)COC(=O)C23CC4CC(CC(Br)(C4)C2)C3)c(=O)n(-c2ccccc2)n1C | 1.1 | -3 | 93 | 103 | 11 | 12 | / | / | /
Cc1cc(NC(=O)CN2CCc3ccccc3C2)nc2c1c(=O)oc1ccccc12 | 1.4 | -5 | / | 104 | 25 | / | / | / | /
O=C(CSC(=S)N1CCCCC1)c1ccccc1 | 3.3* | 28 | 47 | 73 | 242* | 65* | 22 | 3 | -71
COc1cccc(-c2cc(C(=O)Nc3cc(C)n(Cc4ccc(Cl)cc4)n3)no2)c1 | 1 | -5 | 58 | 103 | 4 | 55* | 70* | 20* | -3
CCCc1c(C)c2cccc(C)c2[nH]c1=O | 1.3 | 1 | 81 | 99 | 2 | 29 | / | / | /
O=C(/C=C/c1ccccc1Cl)Nc1ccc(Cl)cn1 | / | -22 | 94 | 118 | 111 | 11 | / | / | /
COc1ccc(CNC(=O)Cc2nn(C)c(=O)c3ccccc23)cc1 | 0.78 | 27 | 59 | 75 | -12 | 51* | 48* | 13* | 25*
COc1cc([N+](=O)[O-])ccc1N=Nc1c(N)[nH]n(-c2ccccc2)c1=O | 1.1 | 2 | 97 | 97 | 1 | 5 | / | / | /

High-throughput results: PubChem BioAssay, several laboratories
